Measured values: ChEMBL document CHEMBL1124192, “Cyclopentenylcytosine. A carbocyclic nucleoside with antitumor and antiviral properties” (J Med Chem, 1988)
Values after ≈ are worked out from the molar mass of the structure shown. Values joined by “and” are separate entries in the source; they are usually repeats but may differ in a detail not shown here. Equal entries are not always repeated.

What was measured:
Cytomegalovirus [1] = experiment: Log value for antiviral activity against Cytomegalovirus (AD169) from MRC5 diploid human embryonic lung cells at 0.1 ug/mL; type: functional
Procedure, shortened: (§1)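 CMV AD169 yield reduction in MRC5 cells. Subconfluent monolayers infected at MOI 0.2 PFU/cell for 1.5 h at 37 °C, rinsed, then fed drug in MEM + 2% FBS, in duplicate. Drug refed on day 3, cultures harvested on day 6 by freeze-thaw and pooled. Yield titrated by plaque assay under 0.25% agarose overlay for 5–6 days, then formalin-fixed and methylene blue-stained for plaque counts.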

Cytomegalovirus [2] = experiment: Log value for antiviral activity against Cytomegalovirus (AD169) from MRC5 diploid human embryonic lung cells at 0.32 ug/mL; type: functional; procedure, shortened: as §1
Cytomegalovirus [3] = experiment: Log value for antiviral activity against Cytomegalovirus (AD169) from MRC5 diploid human embryonic lung cells at 3.2 ug/mL; type: functional; procedure, shortened: as §1
Cytomegalovirus [4] = experiment: Log value for antiviral activity against Cytomegalovirus (AD169) from MRC5 diploid human embryonic lung cells at 32 ug/mL; type: functional; procedure, shortened: as §1
[5] = tested on: Japanese encephalitis virus; experiment: Tested for inhibition of virus-induced cytopathogenic effect and cytotoxicity of compound against Japanese encephalitis virus with […] strain in vero cell; type: functional
L1210 [6] = experiment: Compound was tested for antitumor activity against L1210 leukemia in mouse at dose 1 mg/kg administered subcutaneously in experiment 2; type: functional; conditions: L1210, sc, route subcutaneous
Procedure, shortened: (§2)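 Mice bearing L1210, L1210/ara-C, P388 or P388/ara-C leukaemia. Tumour implanted at the site each line names: ip, sc or ic. Drug given ip in physiologic saline on a QD1-9 schedule, at several dose levels per experiment. Life-span runs ended on day 30. Read-out is median % increase in life span versus tumoured untreated controls, with long-term survivors included.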

L1210 [7] = experiment: Compound was tested for antitumor activity against L1210 leukemia in mouse at dose 2.25 mg/kg administered intraperitoneally in experiment 1; type: functional; conditions: L1210, ip, route intraperitoneal; procedure, shortened: as §2
L1210 [8] = experiment: (§3) Log cell kill at the end of treatment at dose 1 mg/kg administered intraperitoneally; type: functional, Mus musculus; conditions: route intraperitoneal
P388 [9] = experiment: as §3; type: functional, Mus musculus; conditions: route intraperitoneal
L1210 [10] = experiment: Compound was tested for antitumor activity against L1210/ara-C leukemia in mouse at dose 1 mg/kg administered intraperitoneally; type: functional; conditions: L1210, ip, route intraperitoneal; procedure, shortened: as §2
L1210 [11] = experiment: Median percent increase in life span of tumored, treated mice relative to tumored, untreated controls after intraperitoneal dose 1 mg/kg daily (1-9 days); type: functional; conditions: Mus musculus, L1210, ip
L1210 [12] = experiment: Median percent increase in life span of tumored, treated mice relative to tumored, untreated controls after intraperitoneal dose 4 mg/kg daily (every 4th day); type: functional; conditions: Mus musculus, L1210, ip
[13] = tested on: Japanese encephalitis virus; experiment: Inhibitory dose of compound required to inhibit cytopathogenic effects of Japanese encephalitis virus with […] strain in vero cells; type: functional; conditions: read-out: ID50 (the source's name)
L1210 [14] = experiment: Number of 60-day survivors out of 10 tested at dose 2.25 mg/kg administered intraperitoneally; type: functional, Mus musculus; conditions: route intraperitoneal
L1210 [15] = experiment: Number of 60-day survivors out of 9 tested at dose 1.5 mg/kg administered intraperitoneally; type: functional, Mus musculus; conditions: route intraperitoneal
L1210 [16] = experiment: Compound was tested for antitumor activity against L1210 leukemia in mouse at dose 1 mg/kg administered intraperitoneally in experiment 1; type: functional; conditions: L1210, ip, route intraperitoneal; procedure, shortened: as §2
Mus musculus = experiment: Compound was tested for antitumor activity against human MX-1 mammary tumor xenografts in athymic mice at dose 1.5 mg/kg administered subrenal capsule in experiment 1; type: functional
P388 [17] = experiment: Compound was tested for antitumor activity against P388/ara-C leukemia in mouse at dose 1.5 mg/kg administered intraperitoneally in experiment 2; type: functional; conditions: P388, ip, route intraperitoneal; procedure, shortened: as §2
P388 [18] = experiment: Number of 30-day survivors out of 6 mice at dose 1.5 mg/kg administered intraperitoneally; type: functional, Mus musculus; conditions: route intraperitoneal
P388 [19] = experiment: Compound was tested for antitumor activity against P388 leukemia in mouse at dose 1.5 mg/kg administered intraperitoneally in experiment 2; type: functional; conditions: P388, ip, route intraperitoneal; procedure, shortened: as §2
P388 [20] = experiment: Compound was tested for antitumor activity against P388 leukemia in mouse at dose 1 mg/kg administered intraperitoneally in experiment 1; type: functional; conditions: P388, ip, route intraperitoneal; procedure, shortened: as §2
Punta Toro virus = experiment: Inhibitory dose of compound required to inhibit cytopathogenic effects of Punta toro virus with adames strain in vero cells; type: functional; conditions: read-out: ID50 (the source's name)
[21] = tested on: Vesicular stomatitis virus; experiment: Inhibitory dose of compound required to inhibit cytopathogenic effects of vesicular stomatitis RNA virus with indiana strain in L929 cells; type: functional
[22] = tested on: Vesicular stomatitis virus; experiment: Tested for inhibition of virus-induced cytopathogenic effect and cytotoxicity of compound against vesicular stomatitis RNA virus with indiana strain in L929 cell; type: functional
Human alphaherpesvirus 3 [23] = experiment: Compound was tested for antiviral activity against Varicella-Zoster from human diploid foreskin cells in mono layer culture at 3.2 ug/ml; type: functional
Procedure, shortened: (§4)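 VZV isolate DM625 on Huf cells (human diploid foreskin monolayers). Inoculum was left on after 1 h adsorption at 37 °C. Drug overlay in MEM + 2% FBS without agarose, refed with fresh drug at 72 h, in 2% CO2. Cells fixed in 10% formalin and stained with methylene blue; plaques counted day 6. % plaque reduction versus untreated virus controls, triplicates.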

Yellow fever virus = experiment: Inhibitory dose of compound required to inhibit cytopathogenic effects of yellow fever virus with asibi strain in vero cells; type: functional; conditions: read-out: ID50 (the source's name)
Vero [24] = experiment: Cytotoxicity of compound was determined by reduction in number of viable vero monolayer cells after treatment with 0.01 ug/mL for 4 days; type: functional, Chlorocebus sabaeus
Procedure, shortened: (§5)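 Vero monolayers in duplicate cultures, exposed to each drug concentration in medium at 37 °C in a CO2 incubator for 4 days. Viable cells counted by trypan blue exclusion, and % reduction calculated against untreated control cultures.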

Vero [25] = experiment: Cytotoxicity of compound was determined by reduction in number of viable vero monolayer cells after treatment with 0.032 ug/mL for 4 days; type: functional, Chlorocebus sabaeus; procedure, shortened: as §5
Vero [26] = experiment: Cytotoxicity of compound was determined by reduction in number of viable vero monolayer cells after treatment with 0.1 ug/mL for 4 days; type: functional, Chlorocebus sabaeus; procedure, shortened: as §5
Vero [27] = experiment: Cytotoxicity of compound was determined by reduction in number of viable vero monolayer cells after treatment with 100 ug/mL for 4 days; type: functional, Chlorocebus sabaeus; procedure, shortened: as §5
Human alphaherpesvirus 3 [28] = experiment: Compound was tested for antiviral activity against Varicella-Zoster from human diploid foreskin cells in mono layer culture at 0.01 ug/ml; type: functional; procedure, shortened: as §4
Human alphaherpesvirus 3 [29] = experiment: Compound was tested for antiviral activity against Varicella-Zoster from human diploid foreskin cells in mono layer culture at 0.032 ug/ml; type: functional; procedure, shortened: as §4
Human alphaherpesvirus 3 [30] = experiment: Compound was tested for antiviral activity against Varicella-Zoster from human diploid foreskin cells in mono layer culture at 0.1 ug/ml; type: functional; procedure, shortened: as §4
Human alphaherpesvirus 3 [31] = experiment: Compound was tested for antiviral activity against Varicella-Zoster from human diploid foreskin cells in mono layer culture at 1 ug/ml; type: functional; procedure, shortened: as §4
Human alphaherpesvirus 3 [32] = experiment: Compound was tested for antiviral activity against Varicella-Zoster from human diploid foreskin cells in mono layer culture at 10 ug/ml; type: functional; procedure, shortened: as §4
Human alphaherpesvirus 3 [33] = experiment: Compound was tested for antiviral activity against Varicella-Zoster from human diploid foreskin cells in mono layer culture at 100 ug/ml; type: functional; procedure, shortened: as §4
[34] = Ratio of minimum drug concentration to ID50 of the compound (Adames strain); type: ADME; conditions: read-out: Therapeutic index
[35] = Ratio of minimum drug concentration to ID50 of the compound(Asibi strain); type: ADME; conditions: read-out: Therapeutic index
[36] = Ratio of minimum drug concentration to ID50 of the compound (Indiana strain); type: ADME
L1210 [37] = experiment: Compound was tested for antitumor activity against L1210 leukemia in mouse at dose 1 mg/kg administered intracerebrally in experiment 2; type: functional; conditions: L1210, central; procedure, shortened: as §2

Structure (SMILES): Nc1ccn([C@@H]2C=C(CO)[C@@H](O)[C@H]2O)c(=O)n1
- Reduction in virus yield (Cytomegalovirus [1]): 0.8 pfu/ml
- Reduction in virus yield (Cytomegalovirus [2]): 1.3 pfu/ml
- Reduction in virus yield (Cytomegalovirus [3]): 1.5 pfu/ml
- Reduction in virus yield (Cytomegalovirus [4]): 2 pfu/ml
- Virus rating [5]: 2.4
- ILS at 1 mg/kg (L1210 [6]): 83%
- ILS at 2.25 mg/kg (L1210 [7]): 125%
- LCK (L1210 [8]): >6 and >5.8
- LCK (P388 [9]): 0.9
- ILS at 1 mg/kg (L1210 [10]): > 650%
- ILS at 1 mg/kg (L1210 [11]): 124%
- ILS at 4 mg/kg (L1210 [12]): 91%
- IC50 [13]: 0.1 µg/mL (≈ 0.418 µM)
- No. of survivors (L1210 [14]): 6
- No. of survivors (L1210 [15]): 5 count
- ILS at 1 mg/kg (L1210 [16]): 212%
- ILS at 1.5 mg/kg (Mus musculus): 100%
- ILS at 1.5 mg/kg (P388 [17]): 133%
- No. of survivors (P388 [18]): 3
- ILS at 1.5 mg/kg (P388 [19]): 69%
- ILS at 1 mg/kg (P388 [20]): 88%
- IC50 (Punta Toro virus): 1.01 µg/mL (≈ 4.22 µM)
- ID50 [21]: 0.57 µg/mL and 0.25 µg/mL
- Virus rating [22]: 2.4 and 3
- Plaque reduction (Human alphaherpesvirus 3 [23]): 33%
- IC50 (Yellow fever virus): 5.05 µg/mL (≈ 21.1 µM)
- Reduction (Vero [24]): 0%
- Reduction (Vero [25]): 3%
- Reduction (Vero [26]): 50%
- Reduction (Vero [27]): 66%
- Plaque reduction (Human alphaherpesvirus 3 [28]): 0%
- Plaque reduction (Human alphaherpesvirus 3 [29]): 3%
- Plaque reduction (Human alphaherpesvirus 3 [30]): 21%
- Plaque reduction (Human alphaherpesvirus 3 [31]): 36%
- Plaque reduction (Human alphaherpesvirus 3 [32]): 33%
- Plaque reduction (Human alphaherpesvirus 3 [33]): 41%
- selectivity ratio [34]: 0.3
- selectivity ratio [35]: 0.1
- Therapeutic index [36]: 0.4
- selectivity ratio ([36]; read-out: Therapeutic index): 0.6
- ILS at 1 mg/kg (L1210 [37]): 42%
